Runt-CBFb FRET: Runt domain-CBFb interaction inhibition; inhibition, % at 20 µM; Q01196+Q13951; 220,000 compounds, 0.46% hits; Cerulean-Runt/Venus-CBFb FRET ratio 530/480, 1 h;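 active = inhibition over about 50% at 20 µM in the single-dose screen, limit read from the data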;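 note: 0% = DMSO wells and 100% = excess unlabeled CBFb competitor control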
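Doses: 20 µM compound in 1% DMSO | Material: Cerulean-labeled Runt domain protein | Amount: Each fluorescent fusion protein 100 nM | Schedule: Two 1 h room-temperature incubations shielded from light | Measured by: FRET fluorescence | Evaluation: Loss of energy transfer signal | Controls: Unlabeled CBFb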
MEX-5 binding: C. elegans MEX-5 TCR-2 RNA binding activity; Q9XUB2; AID 1832; activity score (negative = inhibition of binding), % at 10 µM; 300,000 compounds, 0.38% hits; MEX-5/FITC-TCR2 RNA binding, fluorescence polarization; hits give low values;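 active = inhibition past about -25% in most replicates, and total fluorescence under double the plate's negative control median, limit read from the data; inconclusive = replicates evenly split on the limit, or fluorescence at least double controls; inactive = too little inhibition in most replicates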;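 note: 0% = DMSO and -100% = 5 µM competing unlabeled TCR2 RNA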
Target sequence (Q9XUB2 whole entry, looked up): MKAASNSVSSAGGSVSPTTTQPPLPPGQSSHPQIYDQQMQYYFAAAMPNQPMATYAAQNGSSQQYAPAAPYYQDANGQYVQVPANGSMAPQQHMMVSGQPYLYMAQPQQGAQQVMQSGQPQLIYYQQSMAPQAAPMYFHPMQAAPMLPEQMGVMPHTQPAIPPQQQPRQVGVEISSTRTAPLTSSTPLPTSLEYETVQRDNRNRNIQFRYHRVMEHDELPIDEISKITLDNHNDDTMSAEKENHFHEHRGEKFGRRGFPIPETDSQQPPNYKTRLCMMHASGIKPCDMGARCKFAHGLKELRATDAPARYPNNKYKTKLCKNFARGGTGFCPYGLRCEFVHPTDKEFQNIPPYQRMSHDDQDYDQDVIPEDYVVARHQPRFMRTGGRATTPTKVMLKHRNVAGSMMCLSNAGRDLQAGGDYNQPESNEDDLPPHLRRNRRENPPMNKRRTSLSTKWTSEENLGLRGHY
KLK7 zymogen act: proKLK7 (human) activation, primary screen; activation, % at 7 µM; 370,000 compounds, 0.9% hits; purified proKLK7, EDANS-DABCYL substrate fluorescence; 100% is mature enzyme control, 0% vehicle; AID 652039; P49862;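 active = activation above the mean of all tested compounds plus 3 SD, computed per campaign excluding outliers beyond control limits, cut at about 13% in these data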
Runt-SMMHC FRET: inhibitors of human RUNX1 Runt domain binding to CBFb-SMMHC; inhibition, % at 20 µM; Q01196+Q13951; AID 1434; 220,000 compounds, 0.74% hits; Cerulean-Runt/Venus-CBFb-SMMHC FRET ratio 530/480, 1 h;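 active = mean inhibition across duplicate retests at 20 µM reaching about 50%, limit read from the data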;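 note: 0% = DMSO wells and 100% = wells with excess untagged CBFb-SMMHC; inhibitors lower the FRET ratio by blocking Runt binding to CBFb-SMMHC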
RanGTP-Imp inh: inhibitors of RanGTP-importin-beta interaction, primary screen, biochemical, FRET, CFP-Ran, YFP-importin-beta, homogeneous; cell-free CFP-Ran/YFP-importin-beta FRET ratio; inhibition, % (no concentration beside the values); 300,000 compounds, 1.1% hits; AID 2216;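 active = more than half of the replicate wells show a fall in the fluorescence ratio signal beyond about 16%, limit read from the data, passing the limit was not always enough; inconclusive = exactly half of the replicate wells pass the set limit; inactive = fewer than half of replicates pass the limit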;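 note: 0% = DMSO wells and 100% = Ran loaded with GDP instead of GTP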
* hit, by the source's call; ? = inconclusive; / = no result shown. Only some compounds are listed: those with a hit (about 2.1% of all), similar ones and a draw of the others.

SMILES | Runt-CBFb FRET | MEX-5 binding | KLK7 zymogen act | Runt-SMMHC FRET | RanGTP-Imp inh
COc1cc(C=NNC(=O)Cn2nc(C)cc2C)ccc1OC(=O)C1CC1 | / | / | 0 | / | /
O=C(c1nc2ccccn2c1CN1CCC(Cc2ccccc2)CC1)N1CCCC1 | 0 | 1 | 0 | -5 | -5
CCOC(=O)c1c(NC(C)=O)sc2c1CCN(Cc1ccccc1)C2 | / | 2 | -1 | / | 87*
O=C(c1cnn2ccccc12)N1CCN(C2CCCCC2)CC1 | 0 | 0 | 0 | 8 | 1
Cc1ccc(/C=C2/SC(=O)NC2=S)o1 | 26 | / | / | 59* | /
Cc1nc2cc(-c3ccccc3)nn2c(C)c1CCC(=O)NCc1ccco1 | 4 | -2 | 0 | -2 | 2
COC(=O)/C(C#N)=C/c1c(Oc2cc(C)cc(C)c2)nc2c(C)cccn2c1=O | -64 | -41* | 0 | -245 | 7
Cc1ccc(S(=O)(=O)C(C#N)c2nc3ccccc3nc2N2CC(C)OC(C)C2)cc1C (configuration not stated) | 10 | -59* | 0 | 65 | 3
Cc1ccc(S(=O)(=O)C(C#N)c2nc3ccccc3nc2N2CCCC2)cc1 (configuration not stated) | -22 | -4 | -22 | -104 | -1
O=C1/C(=C/c2ccc(Br)cc2)Oc2cc(O)ccc21 | / | -40* | -4 | / | -38
Nc1cc2ccncc2c2ccccc12 | 12 | -2 | 103* | 28 | 11
CCCCn1nc(NC(=O)CC(C)C)c2cc3cc(OC)ccc3nc21 | / | -1 | -1 | / | 84*
CCN1CCc2c(C#N)c(N3CCOCC3)nc(NCCO)c2C1 | 33 | -11 | 8 | 62* | 54*
CCOC(=O)C(NC(=O)CC)(Nc1sc2c(c1C(=O)OC)CCN(C)C2)C(F)(F)F (configuration not stated) | 8 | -1 | -1 | 32 | 38*
CCOc1ccc(/C=C(\C(=O)O)c2ccc(S(=O)(=O)N3CCOCC3)s2)cc1OC | 15 | -2 | -2 | 69* | 104*
CC1CN(C(=O)c2cc3ccccc3cc2O)CC(C)O1 (configuration not stated) | / | 1 | -19 | / | -1
CCCn1c(NCc2cc(C)ccc2O)nc2ccccc21 | 2 | 0 | 0 | 0 | 28*
COc1ccccc1-n1cnc2cc(NCc3ccccc3O)ccc21 | 4 | 0 | 0 | -1 | 42*
CC(C)N(C(=O)[C@H]1C[C@H](CC(=O)NCCCn2ccnc2)C(=O)N2CCc3c([nH]c4cc(-c5ccco5)ccc34)[C@]12C)C(C)C | / | / | 6 | / | /
Cc1nn(-c2ccccc2)c2nc(=O)n(-c3ccccc3)cc12 | -3 | 0 | 1 | -4 | 5
CCOC(=O)/C=C1/SCC(=O)N1CC(=O)Nc1ccccc1OC(F)F | / | / | 0 | / | /
COC(=O)/C(C#N)=C/c1c(Oc2cccc(C)c2)nc2ccccn2c1=O | 3 | -6 | 0 | 16 | 6
CCOc1cccc(NC(=O)/C(C#N)=C\c2cn(CC(=O)O)c3ccccc23)c1 | / | 0 | 1 | / | 28*
CNC(=O)c1cccc(NC(=O)c2ccccc2OCc2ccccc2)c1 | / | 1 | 0 | / | 1
CC(C)COc1ccc(/C=C2/Sc3ccccc3C2=O)cc1 | -12 | ? | 1 | -34 | 43*
SMILES | Runt-CBFb FRET | MEX-5 binding | KLK7 zymogen act | Runt-SMMHC FRET | RanGTP-Imp inh
CCOc1ccc(-n2c(SCC(=O)Nc3ccc(S(=O)(=O)Nc4cc(C)nc(C)n4)cc3)nnc2-c2ccc(OC)cc2)cc1 | / | / | 1 | / | /
COC(=O)C1=CN(Cc2cccs2)C=C(C(=O)OC)C1c1cccc(O)c1 | 98* | 0 | 11 | 133* | 11
NC(=O)c1ccccc1N/C=C/C(=O)c1ccc(Cl)cc1Cl | 5 | -3 | 1 | 16 | 44*
Cc1cccc(C)c1NC(=O)NN=C1CCCCC1 | 2 | -29* | 0 | -2 | 4
Cc1[nH]c2ccccc2c1/C=C/c1nc2ccccc2c(=O)n1-c1ccc([N+](=O)[O-])cc1 | -41 | 1 | -1 | -128 | 38*
CCOC(=O)C1CCCN(c2nc3c(C)cccn3c(=O)c2/C=C(\C#N)C(=O)NCc2ccco2)C1 (configuration not stated) | 121* | 1 | 4 | 4 | -1
Cc1nc2nc(SCC(=O)NCCCN3CCCC3)nn2c(C)c1Cc1ccccc1Cl | / | 3 | 0 | / | -2
COc1ccc(CNC2CC(C)N(C)CC2C)cc1OC (configuration not stated) | / | -2 | 0 | / | 1
CSCCC(NC(=O)c1ccccc1)C(=O)NCCc1ccc2c(c1)OCCO2 (configuration not stated) | / | / | 0 | / | /
COc1cc(/C=C2\SC(c3ccccc3)=NC2=O)cc(Cl)c1O | 44 | 0 | 0 | 69* | 3
CCCCCn1c(=NC(C)=O)c(C#N)cc2c(=O)n3ccccc3nc21 | 16 | -2 | 6 | 42 | 108*
CC1CN(c2oc(-c3cccs3)nc2C#N)CC(C)O1 (configuration not stated) | 0 | -3 | 10 | -8 | 1
Nc1ccc(N(CCO)CCO)cc1 | 8 | -28* | 0 | -5 | ?
CCNC(=O)CN1c2cccc3cccc(c23)S1(=O)=O | -2 | -2 | 4 | -3 | 2
CN1C(=O)NC(c2ccccc2[N+](=O)[O-])C2=C1CCCC2=O (configuration not stated) | / | -80* | 1 | / | 7
N#Cc1ccc(Oc2cccc3cccnc23)c([N+](=O)[O-])c1 | / | -6 | -4 | / | 35*
COc1ccc([C@H]2CC(=O)C[C@@H](CCn3nnc4ccccc43)O2)cc1 | / | / | 1 | / | /
COc1ccc(/C=c2\sc3nc(=O)c(C)nn3c2=O)c(OC)c1 | -1 | -40* | 0 | -38 | 0
CCC(C)Sc1nnc(NC(=O)C2CCN(C(=O)c3ccco3)CC2)s1 (configuration not stated) | / | 0 | 0 | / | 0
COc1ccc(C2C3=C(CC(C)(C)CC3=O)Nc3c2c(=O)[nH]c(=O)n3Cc2ccccc2)cc1OC (configuration not stated) | 56* | -1 | -43 | 79* | 88*
CC1=C(C(=O)Nc2cc(C)ccn2)C(c2ccc(C)cc2)C2=C(CCCC2=O)N1 (configuration not stated) | 18 | 1 | 6 | 51* | -4
Cc1cc(C)c2c3c(sc2n1)C(c1cccc(F)c1)C(C#N)=C(N)O3 (configuration not stated) | 90* | -3 | -5 | 62* | 91*
COc1ccc(NC(=O)CN(C)CC(=O)Nc2sc3c(c2C(N)=O)CCC3)cc1 | / | 2 | -1 | / | 3
O=C(Nc1ccccc1)c1nn(-c2ccccc2)c(=O)cc1C(F)(F)F | -5 | -30* | 0 | -306 | 1
CN(c1ccc(C(=O)N/N=C/c2cccc([N+](=O)[O-])c2)cc1)S(=O)(=O)c1ccccc1 | / | 4 | 0 | / | 28*
